# SKKanGAS inh: S. pyogenes SKKanGAS growth inhibitors in kanamycin, primary screen, streptokinase expression inhibitor project, SKKanGAS strain, BacTiter-Glo luminescence; actives 1.3% (n = 300,000); AID 1662, 2009; 6 h; inhibition, % at 7.5 µM;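 active = mean replicate score, as percent of positive control median, at least 50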;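 note: strain carries kanamycin resistance gene driven by streptokinase promoter and grows in 40 µg/ml kanamycin; loss of luminescence reflects streptokinase promoter inhibition or plain growth inhibition; 0% = median of DMSO wells and 100% = positive control at its reference dose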
# CSC inhib: cancer stem cell viability inhibitors, primary screen, luminescence; actives 1.1% (n = 300,000); inhibition, % at 7.5 µM; cancer stem cell-like cells viability; in the data active = inhibition above about 75%; tested in HMLE shEcad cells
# T cruzi repl: inhibitors of intracellular T. cruzi growth, primary screen, luminescence, NIH3T3 host cells; T. cruzi beta-gal in NIH3T3, 90 h; inhibition, % (concentration not given with the values); actives 1.4% (n = 300,000); AID 1885, 2009;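 active = mean inhibition across valid replicates above about 55%, limit read from the data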;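 note: signal also drops with host cell toxicity which is not excluded here; 0% = plate median of DMSO wells and 100% = zero luminescence signal; higher percent means less beta-gal luminescence so fewer parasites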
#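 Test system: β-gal T. cruzi (Tulahuen C4) inside NIH/3T3 cells / Quantity: 5,000 cells/well / Measured by: luminescence from GalScreen with 0.05% NP40, read after 60 min / Medium: DMEM plus 2% FBS / Measure: parasite load inhibition, % / Reagent: Tulahuen C4 trypomastigotes, 5000/well / Schedule: co-culture of at least 90 h after 3 h attachment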
# Beta cell apopt: inhibitors of cytokine-induced beta cell apoptosis, primary screen, luminescence. INS-1E cytokine-induced death, ATP luminescence, 48 h; percent of positive-control rescue, neutral wells zero. actives 0.8% (n = 300,000). protection from apoptosis, % (test concentration not listed);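 active = Every replicate reaches about 75%, or at least half do and their mean reaches it too, limit read from the data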;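 note: 0% = cytokine-treated negative control wells and 100% = positive control rescue; higher means more ATP so stronger rescue from cytokine killing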
# Mdm2-MdmX inh: inhibitors of human Mdm2-MdmX association, primary screen, cell-based, luminescence, split luciferase, SaOS-2, uHTS; actives 3% (n = 330,000); AID 485346, 2010; Protein Mdm4 (Homo sapiens) + E3 ubiquitin-protein ligase Mdm2 (Homo sapiens), …; SaOS-2 split-luciferase Mdm2/MdmX complementation; inhibition, % at 8 µM;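 active = inhibition of at least 50% at 8 µM in the primary screen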
# Target sequence (O15151 whole entry, looked up): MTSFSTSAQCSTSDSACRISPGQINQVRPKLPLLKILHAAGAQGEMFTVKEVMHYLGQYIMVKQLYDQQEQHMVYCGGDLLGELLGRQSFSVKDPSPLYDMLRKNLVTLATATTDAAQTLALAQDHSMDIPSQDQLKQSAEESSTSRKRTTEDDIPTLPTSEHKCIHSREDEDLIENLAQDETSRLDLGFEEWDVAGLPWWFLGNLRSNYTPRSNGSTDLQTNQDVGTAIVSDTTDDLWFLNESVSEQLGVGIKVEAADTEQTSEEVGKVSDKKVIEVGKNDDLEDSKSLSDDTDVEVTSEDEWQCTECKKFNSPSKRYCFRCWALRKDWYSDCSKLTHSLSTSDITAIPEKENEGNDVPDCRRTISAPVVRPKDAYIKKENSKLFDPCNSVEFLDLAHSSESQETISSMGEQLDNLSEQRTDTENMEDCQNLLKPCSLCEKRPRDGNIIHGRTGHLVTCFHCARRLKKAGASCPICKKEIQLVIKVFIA
# Target sequence (Q00987 whole entry, looked up): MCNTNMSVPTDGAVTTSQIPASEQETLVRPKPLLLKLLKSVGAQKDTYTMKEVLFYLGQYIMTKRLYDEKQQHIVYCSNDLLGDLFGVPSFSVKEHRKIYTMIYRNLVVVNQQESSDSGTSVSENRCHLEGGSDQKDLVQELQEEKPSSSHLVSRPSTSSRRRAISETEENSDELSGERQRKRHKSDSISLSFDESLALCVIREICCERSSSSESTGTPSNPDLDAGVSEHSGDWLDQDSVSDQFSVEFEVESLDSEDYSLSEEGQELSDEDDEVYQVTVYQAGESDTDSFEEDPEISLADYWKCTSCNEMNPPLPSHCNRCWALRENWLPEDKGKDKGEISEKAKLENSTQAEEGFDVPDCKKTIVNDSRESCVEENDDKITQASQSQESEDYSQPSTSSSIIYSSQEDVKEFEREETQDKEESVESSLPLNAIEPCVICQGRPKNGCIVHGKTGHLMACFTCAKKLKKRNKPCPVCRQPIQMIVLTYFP
# L major viab: Leishmania major promastigote growth inhibition, primary screen. actives 9% (n = 200,000). inhibition, % at 10 µM. AID 1063, 2008. Leishmania major promastigotes, resazurin fluorescence viability; in the data active = inhibition above about 50%;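 note: promastigotes grown with compound for 44 hours at 28 °C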
# Mdm2 MdmX conf: Mdm2-MdmX complex disruptors, retested hits, confirmation, luminescence, single concentration; shares compounds with Mdm2-MdmX inh; Mdm2-MdmX binding, luminescent assay; inhibition, % at 8 µM; actives 55% (n = 10,000); AID 489028, 2010; in the data active = inhibition above about 40%
# Full FLuc ctr: full-length luciferase signal inhibition, confirmation, counter-screen for Mdm2/MdmX interaction inhibitor project, cell-based, single concentration, SaOS-2; shares compounds with Mdm2-MdmX inh; SaOS-2 full-length luciferase counterscreen, luminescence; inhibition, % at 8 µM; actives 77% (n = 6,200); AID 504607, 2011;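 active = mean inhibition at 8 µM reaching about 37%, which flags the compound as non-specific, limit read from the data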;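 note: p53-null SaOS-2 cells with luciferase driven by a doxycycline-inducible promoter; compound on cells about two nights before reading with doxycycline added after day one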
# Active calls of the source: *; · = not tested or not shown. This is a sample that favours compounds with a hit; in the whole collection about 9.4% have one here.
SMILES,SKKanGAS inh,CSC inhib,T cruzi repl,Beta cell apopt,Mdm2-MdmX inh,L major viab,Mdm2 MdmX conf,Full FLuc ctr
COc1ccc2sc(N(CCCN(C)C)C(=O)c3nc4ccccc4s3)nc2c1,-4,-14,43,9,3,-1,·,·
O=C1CC(c2ccc3c(c2)OCCO3)Oc2ccc([N+](=O)[O-])cc21 (centres undefined),5,77*,-9,9,72*,·,72*,144*
O=c1[nH]c(O)c(C=Nc2ccc(Cl)cc2Cl)c(=O)[nH]1,-3,·,-7,·,·,·,·,·
COc1ccc(NC(=O)c2cccnc2N2CCOCC2)cc1,-7,14,-6,6,-15,-1,·,·
Cc1ccccc1NC(=S)NCc1ccc2c(c1)cc(C)n2C,7,-1,24,6,68*,30,48*,62*
NCCc1nnc(SCc2c(Cl)cccc2Cl)o1,-4,-2,0,-5,29,·,·,·
Cc1ccc(S(=O)(=O)c2nnn3c2nc(N2CCOCC2)c2ccccc23)cc1,-1,-5,9,4,19,·,·,·
CN(C)CC1CCCCC1C1(O)c2ccccc2CSc2sccc21 (centres undefined),3,12,7,5,61*,100*,55*,54*
O=C(COC(=O)c1ccc(Cl)nc1)NNC(=O)c1ccc(Cl)cc1,-12,0,-15,0,10,·,·,·
CCC(C)Sc1cccc(-c2nc3ccccn3c2NCc2ccccc2)c1 (centres undefined),·,67,·,21,8,·,·,·
Cc1csc(NC(=O)CSC2=NS(=O)(=O)c3ccccc3N2)n1,0,-12,-10,-9,-7,·,·,·
N=c1ccn2c(n1)O[C@H]1[C@@H](CO)[C@H](O)O[C@H]12,·,56,·,9,69*,·,61*,43*
COc1cccc(Sc2ccccc2/C=N/NC(N)=O)c1,-5,49,-47,7,53*,-1,67*,58*
CCCCCCCn1c(NC(=O)CC)nc2ccccc21,104*,5,51,53,77*,·,42*,51*
Cc1ccc(NC(=O)CSc2ccccc2)cc1S(=O)(=O)N1CCCCC1,·,·,·,-8,19,·,·,·
CN(C)CCCN(C(=O)c1ccc(S(=O)(=O)N2CCCCCC2)cc1)c1nc2ccc(F)cc2s1,5,-7,28,-6,48,·,·,·
N#Cc1cccnc1N1CCN(C(=O)c2ccco2)CC1,2,-15,-13,1,4,·,·,·
COc1ccc(C(=O)Nc2ccccc2C(=O)NC(C(=O)NCc2ccco2)C(C)C)cc1 (centres undefined),3,7,-12,11,74*,0,-9,·
CCCCCCCn1c(=N)n(CC(=O)c2ccco2)c2ccccc21,3,-2,43,23,63*,100*,16,·
O=C(Cn1ncc(Cl)c(Cl)c1=O)NC1CCS(=O)(=O)C1 (centres undefined),3,-6,2,-13,13,·,·,·
Fc1c(F)c(F)c(/C=N/NC(=S)Nc2cccnc2)c(F)c1F,6,12,-8,33,51*,0,34,74*
COc1ccc(C(=O)NC2CC2)cc1OC1CCN(Cc2cc(C)cc(C)c2)CC1,26,-8,-2,·,26,·,·,·
COc1ccc(/C=C2\SC(=S)N(CCCC(=O)Nc3cccc(C(=O)O)c3)C2=O)cc1OC,28,-21,1,-9,17,·,·,·
CC(=O)C1=C(O)CC(c2ccccc2)CC1=NCCc1c(C)[nH]c2ccc(C)cc12 (centres undefined),8,13,16,4,-13,-3,·,·
CSc1ccc(CN(C)C(=O)COc2ccc(C(=O)c3ccccc3)cc2)cc1,11,-11,6,-13,65*,·,59*,96*
SMILES,SKKanGAS inh,CSC inhib,T cruzi repl,Beta cell apopt,Mdm2-MdmX inh,L major viab,Mdm2 MdmX conf,Full FLuc ctr
COc1ccc(Cl)cc1NC(=O)CN(C)C(=O)c1cn(-c2ccccc2)nc1-c1cccnc1,0,-8,7,1,22,·,·,·
CCOc1cc2nc(-c3ccc(OC)c(OC)c3)nc(N3CCOCC3)c2cc1OC,11,13,35,5,53*,33,45*,83*
CC1=NN(c2ccccc2)C(=O)/C1=C\c1ccc(Oc2ccc([N+](=O)[O-])cc2[N+](=O)[O-])cc1,-1,3,3,3,34,46,·,·
CCOc1ccc(NC(=O)Nc2cccc(C(=O)O)c2)cc1,-6,47,-7,0,70*,-9,70*,21
CC(=O)c1c(C)[nH]c(C(=O)CSc2ncnc3sc(-c4ccccc4)cc23)c1C,5,-17,-38,·,51*,74*,6,·
COc1cc(CNCCO)cc(Br)c1OCc1ccccc1Cl,2,29,22,7,57*,100*,14,·
CC(C)(C)NC(=O)C[C@H]1C[C@H](C(=O)N2CCCCC2)[C@@]2(C)c3[nH]c4ccc(Cl)cc4c3CCN2C1=O,·,·,·,·,-34,·,·,·
CCSC1(SCC)N=C(N)C2(C#N)C(c3ccc(OC)c(OC)c3OC)C12C#N (centres undefined),-10,-6,2,-6,69*,·,50*,17
CN(C)CCCNc1ncnc2oc(-c3ccccc3)c(-c3ccccc3)c12,2,15,42,2,66*,·,39,64*
O=C(NNC(=O)c1cccs1)c1ccc(F)cc1,-1,28,-1,-2,6,·,·,·
CC1CCCN(C(=O)CCNS(=O)(=O)c2ccc(Br)cc2)C1 (centres undefined),-7,·,6,0,-2,·,·,·
CC(=O)c1c(C)[nH]c(C(=O)Nc2cccc(S(=O)(=O)N3CCOCC3)c2)c1C,8,-5,11,2,58*,-5,34,87*
Clc1ccccc1OCc1nnc(-c2ccccc2Br)o1,20,·,-1,3,-158,3,·,·
COc1ccc(C(=O)/C=C/c2ccc(O)cc2)c(O)c1C/C=C(\C)CCC=C(C)C,·,·,·,·,68*,·,-4,·
COc1cccc(/C=N/NC(=O)CN2CC(c3ccccc3)CC2=O)c1O (centres undefined),8,58,3,77*,52*,0,30,·
